Measured values taken from ChEMBL document CHEMBL3352325, “Synthesis and biological evaluation of novel aniline-derived asiatic acid derivatives as potential anticancer agents” (Eur J Med Chem, 2014).
Active and inactive are the calls of the source. The rule behind the calls is not given here.

Key:
HepG2 [1] = assay: Cytotoxicity against human HepG2 cells after 48 hrs by MTT assay; assay type: functional, cell-based; settings: HepG2, 48 h
Method in brief: (§1)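 Cells grown in medium with 10% heat-inactivated FBS, 5% CO2, 37 °C. Compounds given in medium with 1% DMSO at 1.25–20 graded concentrations; 1% DMSO medium served as control. MTT (5 mg/mL) added, formazan dissolved in DMSO, absorbance read at 570/630 nm. Survival expressed relative to negative control. IC50 by Bliss method (n=5), at least three independent experiments, mean ± SD.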

HepG2 [2] = assay: Cell cycle arrest in human HepG2 cells assessed as accumulation at G1 phase at 20 uM after 24 hrs using propidium iodide staining by flow cytometry (reference value: 41.51 %); assay type: functional
HepG2 [3] = assay: Induction of apoptosis in human HepG2 cells assessed as early apoptotic cells at 20 uM after 12 hrs by flow cytometry (reference value: 2.1 %); assay type: functional
Method in brief: (§2)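 HepG2 cells treated 12 h at 10 or 20 µM, with untreated control. Stained with annexin V-FITC plus PI for 30 min at 25 °C in the dark. Quadrant percentages read by flow cytometry.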

HepG2 [4] = assay: Induction of apoptosis in human HepG2 cells assessed as increase in Bax level after 24 hrs by Western blot analysis; assay type: functional, cell-based
Method in brief: (§3)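 HepG2 cells grown to 80–90% confluence, then kept 12 h in 0.1% FCS RPMI 1640. Exposed 24 h at 5, 10 or 20 µM. Cell extracts run on SDS-polyacrylamide gels, transferred to nitrocellulose and probed with primary antibodies against cytochrome c, Bax, Bcl-2, caspase-9, caspase-3 and cleaved PARP.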

HUVEC = assay: Cytotoxicity against human HUVEC cells after 48 hrs by MTT assay; assay type: cell-based; method in brief: as §1
HepG2 [5] = assay: Cell cycle arrest in human HepG2 cells assessed as accumulation at G1 phase at 20 uM after 12 hrs using propidium iodide staining by flow cytometry (reference value: 41.51 %); assay type: functional
MGC-803 = assay: Cytotoxicity against human MGC803 cells after 48 hrs by MTT assay; assay type: functional, cell-based; settings: MGC-803, 48 h; method in brief: as §1
HepG2 [6] = assay: Induction of apoptosis in human HepG2 cells assessed as accumulation of cytochrome c in cytosol at 5 to 20 uM after 24 hrs by Western blot analysis; assay type: functional, cell-based; method in brief: as §3
HepG2 [7] = assay: Cell cycle arrest in human HepG2 cells assessed as accumulation at G2 phase at 20 uM after 12 hrs using propidium iodide staining by flow cytometry (reference value: 6.20 %); assay type: functional
HepG2 [8] = assay: Induction of apoptosis in human HepG2 cells assessed as decrease in Bcl-2 level after 24 hrs by Western blot analysis; assay type: functional, cell-based; method in brief: as §3
NCI-H460 = assay: Cytotoxicity against human NCI-H460 cells after 48 hrs by MTT assay; assay type: functional, cell-based; settings: NCI-H460, 48 h; method in brief: as §1
HepG2 [9] = assay: Induction of apoptosis in human HepG2 cells assessed as increase in caspase-3 level at 5 to 20 uM after 24 hrs by Western blot analysis; assay type: functional, cell-based; method in brief: as §3
HepG2 [10] = assay: Cell cycle arrest in human HepG2 cells assessed as accumulation at S phase at 20 uM after 12 hrs using propidium iodide staining by flow cytometry (reference value: 52.28 %); assay type: functional
HepG2 [11] = assay: Cell cycle arrest in human HepG2 cells assessed as accumulation at G2 phase at 20 uM after 24 hrs using propidium iodide staining by flow cytometry (reference value: 6.20 %); assay type: functional
HeLa = assay: Cytotoxicity against human HeLa cells after 48 hrs by MTT assay; assay type: functional, cell-based; method in brief: as §1
HepG2 [12] = assay: Induction of apoptosis in human HepG2 cells assessed as increase in caspase-9 level at 5 to 20 uM after 24 hrs by Western blot analysis; assay type: functional, cell-based; method in brief: as §3
HepG2 [13] = assay: Induction of apoptosis in human HepG2 cells assessed as change in membrane integrity using acridine orange/ethidium bromide staining at 20 uM after 12 to 24 hrs by fluorescence microscopy; assay type: functional, cell-based
Method in brief: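 HepG2 cells on coverslips treated with 20 µM in medium with 10% FBS for 12 or 24 h, with untreated 24 h control. Stained with AO/EB and examined by fluorescence microscopy: green = live, green-yellow = early apoptotic, orange = late apoptotic or necrotic.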

HepG2 [14] = assay: Induction of apoptosis in human HepG2 cells assessed as condensation of nucleus using hoechst staining at 20 uM after 12 to 24 hrs by fluorescence microscopy; assay type: functional, cell-based
Method in brief: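 HepG2 cells on coverslips treated at 20 µM for 12 or 24 h, with untreated 24 h control. Fixed in 4% paraformaldehyde for 10 min, then stained with Hoechst 33258 for 5 min. Nuclei viewed by fluorescence microscopy at 350 nm excitation and 460 nm emission.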

HepG2 [15] = assay: Induction of apoptosis in human HepG2 cells assessed as necrotic cells at 20 uM after 12 hrs by flow cytometry (reference value: 2.3 %); assay type: functional; method in brief: as §2
HepG2 [16] = assay: Induction of apoptosis in human HepG2 cells assessed as caspase-8 expression at 20 uM by qRT-PCR analysis; assay type: functional, cell-based; settings: TDE = time-dependent effect
Method in brief: (§4)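 Total RNA extracted from HepG2 cells […]. Transcripts quantified by real-time RT-PCR, with Ct values normalized to actin by the ΔCt method. Run in triplicate per group.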

HepG2 [17] = assay: Induction of apoptosis in human HepG2 cells assessed as change in morphology at 20 uM after 12 to 24 hrs using JC-1 staining by fluorescence microscopy; assay type: functional, cell-based
Method in brief: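 HepG2 cells treated at 20 µM for 12 or 24 h, with untreated 24 h control. Incubated with JC-1 (5 µg/ml) at 37 °C for 20 min, rinsed in PBS. Green (515–545 nm) and red (570–600 nm) emission imaged by fluorescence microscopy; depolarization taken as a rise in green/red ratio.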

HepG2 [18] = assay: Induction of apoptosis in human HepG2 cells after 12 hrs by flow cytometry; assay type: functional, cell-based; method in brief: as §2
HepG2 [19] = assay: Induction of apoptosis in human HepG2 cells assessed as caspase-3 expression at 20 uM by qRT-PCR analysis; assay type: functional, cell-based; settings: TDE = time-dependent effect; method in brief: as §4
[20] = Cytotoxicity against human SMMC-7404 cells after 48 hrs by MTT assay; assay type: functional, cell-based; settings: SMMC-7404, 48 h; method in brief: as §1
HepG2 [21] = assay: Induction of apoptosis in human HepG2 cells assessed as generation of intracellular ROS at 20 uM after 12 to 24 hrs by fluorescence microscopy; assay type: functional, cell-based
Method in brief: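 HepG2 cells treated at 20 µM for 12 or 24 h, with untreated 24 h control. Loaded with 20 µM DCFH-DA in cell-free medium at 37 °C for 30 min in the dark, then washed in PBS. DCF fluorescence imaged by fluorescence microscopy at 485 nm excitation and 538 nm emission.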

HepG2 [22] = assay: Induction of apoptosis in human HepG2 cells assessed as late apoptotic cells at 10 uM after 12 hrs by flow cytometry (reference value: 6.9 %); assay type: functional; method in brief: as §2
HepG2 [23] = assay: Induction of apoptosis in human HepG2 cells assessed as late apoptotic cells at 20 uM after 12 hrs by flow cytometry (reference value: 6.9 %); assay type: functional; method in brief: as §2
HepG2 [24] = assay: Induction of apoptosis in human HepG2 cells assessed as early apoptotic cells at 10 uM after 12 hrs by flow cytometry (reference value: 2.1 %); assay type: functional; method in brief: as §2
HepG2 [25] = assay: Induction of apoptosis in human HepG2 cells assessed as necrotic cells at 10 uM after 12 hrs by flow cytometry (reference value: 2.3 %); assay type: functional; method in brief: as §2
HepG2 [26] = assay: Cell cycle arrest in human HepG2 cells assessed as accumulation at S phase at 20 uM after 24 hrs using propidium iodide staining by flow cytometry (reference value: 52.28 %); assay type: functional

C[C@H]1[C@H](C)CC[C@]2(C(=O)Nc3cccc(F)c3)CC[C@]3(C)C(=CC(=O)[C@@H]4[C@@]5(C)C[C@@H](O)[C@H](O)[C@@](C)(CO)[C@@H]5CC[C@]43C)[C@H]12
IC50 (HepG2 [1]): 5.97 µM | Activity (HepG2 [2]): 65.58% | Activity (HepG2 [3]): 25% | Activity (HepG2 [4]): Dose-dependent effect | IC50 (HUVEC): > 100 µM | Activity (HepG2 [5]): 55.29% | IC50 (MGC-803): 14.3 µM | Activity (HepG2 [6]): Active | Activity (HepG2 [7]): 6.09% | Activity (HepG2 [8]): Dose-dependent effect | IC50 (NCI-H460): 23.6 µM | Activity (HepG2 [9]): Active | Activity (HepG2 [10]): 38.62% | Activity (HepG2 [11]): 5.56% | IC50 (HeLa): 28.2 µM | Activity (HepG2 [12]): Active | Activity (HepG2 [13]): Active | Activity (HepG2 [14]): Active | Activity (HepG2 [15]): 2.6% | Activity (HepG2 [16]): tde | Activity (HepG2 [17]): Active | Activity (HepG2 [18]): Dose-dependent effect | Activity (HepG2 [19]): tde | IC50 [20]: 14.1 µM | Activity (HepG2 [21]): Active | Activity (HepG2 [22]): 6.6% | Activity (HepG2 [23]): 9% | Activity (HepG2 [24]): 7.2% | Activity (HepG2 [25]): 2.2% | Activity (HepG2 [26]): 28.86%
